# In ChEMBL document CHEMBL4406880, “Design, synthesis, and bioactivity of dihydropyrimidine derivatives as kinesin spindle protein inhibitors” (Bioorg Med Chem, 2019):
# Experiments:
# Format in all cases: functional
# OVCAR-4 = experiment: Growth inhibition of human OVCAR4 cells assessed as growth percentage at 10 uM incubated for 48 hrs by sulforhodamine B assay relative to control; details: OVCAR-4, 48 h, read-out: Activity
# Method in brief: (§1)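 NCI-60 one-dose screen. Cells in RPMI 1640 with 5% FBS and 2 mM L-glutamine, seeded at 5,000–40,000 cells/well according to doubling time, and preincubated overnight at 37 °C, 5% CO2. A time-zero plate was TCA-fixed at drug addition. Compound from DMSO stock, final 10 µM, 48 h; DMSO vehicle controls. Fixation with TCA, 10% final (16% for suspension cells). SRB stain, Tris solubilization, A515. Result given as % growth versus untreated cells.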
# SF-295 = experiment: Growth inhibition of human SF295 cells assessed as growth percentage at 10 uM incubated for 48 hrs by sulforhodamine B assay relative to control; details: SF-295, 48 h, read-out: Activity
# Method in brief: (§2)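 NCI-60 single-dose screen. Cells were grown in RPMI 1640 with 5% FBS and 2 mM L-glutamine and plated at 5,000–40,000 cells/well. After an overnight preincubation at 37 °C in 5% CO2, compound was added at a final 10 µM from a DMSO stock, with DMSO/PBS controls. After 48 h, cells were TCA-fixed and stained with 0.4% SRB, and absorbance was read at 515 nm. Growth is given as a percentage of untreated control.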
# LOX IMVI = experiment: Growth inhibition of human LOXIMVI cells assessed as growth percentage at 10 uM incubated for 48 hrs by sulforhodamine B assay relative to control; details: read-out: Activity; method in brief: as §1
# SK-MEL-5 = experiment: Growth inhibition of human SK-MEL-5 cells assessed as growth percentage at 10 uM incubated for 48 hrs by sulforhodamine B assay relative to control; details: SK-MEL-5, 48 h, read-out: Activity; method in brief: as §2
# SNB-19 = experiment: Growth inhibition of human SNB19 cells assessed as growth percentage at 10 uM incubated for 48 hrs by sulforhodamine B assay relative to control; details: SNB-19, 48 h, read-out: Activity; method in brief: as §2
# UACC-62 = experiment: Growth inhibition of human UACC62 cells assessed as growth percentage at 10 uM incubated for 48 hrs by sulforhodamine B assay relative to control; details: UACC-62, 48 h, read-out: Activity; method in brief: as §2
# Hs-578T = experiment: Growth inhibition of human Hs 578T cells assessed as growth percentage at 10 uM incubated for 48 hrs by sulforhodamine B assay relative to control; details: read-out: Activity; method in brief: as §1
# U-251 = experiment: Growth inhibition of human U251 cells assessed as growth percentage at 10 uM incubated for 48 hrs by sulforhodamine B assay relative to control; details: U-251, 48 h, read-out: Activity; method in brief: as §2
# SK-MEL-2 = experiment: Growth inhibition of human SK-MEL-2 cells assessed as growth percentage at 10 uM incubated for 48 hrs by sulforhodamine B assay relative to control; details: SK-MEL-2, 48 h, read-out: Activity; method in brief: as §2
# MDA-MB-231 = experiment: Growth inhibition of human MDA-MB-231 cells assessed as growth percentage at 10 uM incubated for 48 hrs by sulforhodamine B assay relative to control; details: MDA-MB-231, 48 h, read-out: Activity; method in brief: as §1
# CCRF-CEM = experiment: Growth inhibition of human CCRF-CEM cells assessed as growth percentage at 10 uM incubated for 48 hrs by sulforhodamine B assay relative to control; details: read-out: Activity
# Method in brief: (§3)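 NCI-60 one-dose screen: cells in RPMI 1640 with 5% FBS and 2 mM L-glutamine, plated at 5,000–40,000 cells/well and preincubated 24 h at 37 °C, 5% CO2. Compound is added from a DMSO stock to a final 10 µM and incubated 48 h. Cells are TCA-fixed and stained with sulforhodamine B, read at 515 nm. Output is % growth versus untreated control, with a time-zero plate.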
# K562 = experiment: Growth inhibition of human K562 cells assessed as growth percentage at 10 uM incubated for 48 hrs by sulforhodamine B assay relative to control; details: K562, 48 h, read-out: Activity; method in brief: as §1
# M14 = experiment: Growth inhibition of human M14 cells assessed as growth percentage at 10 uM incubated for 48 hrs by sulforhodamine B assay relative to control; details: M14, 48 h, read-out: Activity; method in brief: as §1
# BT-549 = experiment: Growth inhibition of human BT549 cells assessed as growth percentage at 10 uM incubated for 48 hrs by sulforhodamine B assay relative to control; details: BT-549, 48 h, read-out: Activity; method in brief: as §3
# A549 = experiment: Growth inhibition of human A549/ATCC cells assessed as growth percentage at 10 uM incubated for 48 hrs by sulforhodamine B assay relative to control; details: A549, 48 h, read-out: Activity; method in brief: as §3
# SR = experiment: Growth inhibition of human SR cells assessed as growth percentage at 10 uM incubated for 48 hrs by sulforhodamine B assay relative to control; details: read-out: Activity; method in brief: as §2
# MCF7 = experiment: Growth inhibition of human MCF7 cells assessed as growth percentage at 10 uM incubated for 48 hrs by sulforhodamine B assay relative to control; details: MCF7, 48 h, read-out: Activity; method in brief: as §1
# EKVX = experiment: Growth inhibition of human EKVX cells assessed as growth percentage at 10 uM incubated for 48 hrs by sulforhodamine B assay relative to control; details: read-out: Activity; method in brief: as §3
# HL-60(TB) = experiment: Growth inhibition of human HL-60(TB) cells assessed as growth percentage at 10 uM incubated for 48 hrs by sulforhodamine B assay relative to control; details: HL-60, 48 h, read-out: Activity
# Method in brief: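 NCI-60 single-dose screen. Cells in RPMI 1640 with 5% FBS and 2 mM L-glutamine are plated at 5,000–40,000 cells/well and preincubated overnight at 37 °C, 5% CO2. Compound is added from a DMSO stock at 10 µM final for 48 h. Cells are TCA-fixed (suspension cells 16% final) and stained with SRB. Absorbance is read at 515 nm, and percentage growth is calculated against untreated controls with a time-zero plate.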
# UACC-257 = experiment: Growth inhibition of human UACC257 cells assessed as growth percentage at 10 uM incubated for 48 hrs by sulforhodamine B assay relative to control; details: UACC-257, 48 h, read-out: Activity; method in brief: as §2
# NCI-H522 = experiment: Growth inhibition of human NCI-H522 cells assessed as growth percentage at 10 uM incubated for 48 hrs by sulforhodamine B assay relative to control; details: NCI-H522, 48 h, read-out: Activity; method in brief: as §1
# HCT-15 = experiment: Growth inhibition of human HCT15 cells assessed as growth percentage at 10 uM incubated for 48 hrs by sulforhodamine B assay relative to control; details: HCT-15, 48 h, read-out: Activity; method in brief: as §3
# SF-539 = experiment: Growth inhibition of human SF539 cells assessed as growth percentage at 10 uM incubated for 48 hrs by sulforhodamine B assay relative to control; details: SF-539, 48 h, read-out: Activity; method in brief: as §2
# RPMI-8226 = experiment: Growth inhibition of human RPMI8226 cells assessed as growth percentage at 10 uM incubated for 48 hrs by sulforhodamine B assay relative to control; details: RPMI-8226, 48 h, read-out: Activity; method in brief: as §2
Compound,growth at 10 µM (OVCAR-4),growth at 10 µM (SF-295),growth at 10 µM (LOX IMVI),growth at 10 µM (SK-MEL-5),growth at 10 µM (SNB-19),growth at 10 µM (UACC-62),growth at 10 µM (Hs-578T),growth at 10 µM (U-251),growth at 10 µM (SK-MEL-2),growth at 10 µM (MDA-MB-231),growth at 10 µM (CCRF-CEM),growth at 10 µM (K562),growth at 10 µM (M14),growth at 10 µM (BT-549),growth at 10 µM (A549),growth at 10 µM (SR),growth at 10 µM (MCF7),growth at 10 µM (EKVX),growth at 10 µM (HL-60(TB)),growth at 10 µM (UACC-257),further results
CC1=C(C(=O)OC(C)C)C(c2ccc3c(c2)OCO3)NC(=O)N1 (racemic),103%,104%,96.3%,97.6%,93.6%,94.9%,102%,100%,108%,104%,113%,119%,104%,93.7%,106%,108%,96.5%,96.1%,108%,104%,growth at 10 µM (NCI-H522): 91.1%; growth at 10 µM (HCT-15): 99.7%; growth at 10 µM (SF-539): 100%; growth at 10 µM (RPMI-8226): 101%
CC(=O)C1=C(C)NC(=S)NC1c1ccc2c(c1)OCO2 (racemic),103%,104%,98.7%,100%,98.9%,98.6%,101%,98.2%,106%,104%,101%,98.6%,107%,108%,105%,104%,103%,106%,96.4%,102%,growth at 10 µM (NCI-H522): 92.3%; growth at 10 µM (HCT-15): 108%; growth at 10 µM (SF-539): 98.7%; growth at 10 µM (RPMI-8226): 105%
CC1=C(C(=O)OCC(C)C)C(c2ccc3c(c2)OCO3)NC(=O)N1 (racemic),104%,99.5%,96.5%,101%,107%,98.5%,118%,99.8%,104%,106%,104%,113%,105%,99.4%,109%,108%,101%,95.5%,96%,103%,growth at 10 µM (NCI-H522): 91.1%; growth at 10 µM (HCT-15): 101%; growth at 10 µM (SF-539): 104%; growth at 10 µM (RPMI-8226): 99.9%
